RGS4 pot: RGS4 potentiation or activation; HEK293 M3R/inducible RGS4, carbachol calcium flux Fluo4; active compounds read low; B-score at 10 µM; 310,000 tested, 0.92% active;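 active means B-score of the integrated calcium signal more than 4 SD below the library mean, with starting fluorescence not abnormally high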;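 further: negative B-score means reduced calcium response which marks RGS4 activation or potentiation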
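Test system: HEK293 cells with stable M3R and inducible RGS4; also added: carbachol at ECmax as muscarinic agonist stimulus; schedule: dye loading 30 min 37 °C, buffer rest 30 min RT; technique: kinetic calcium fluorescence imaging with Fluo4-AM dye, 2 µM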
MrgX1 antag: blocks BAM8-22 activation of human MrgX1 receptor | B-score at 10 µM | AID 588676 | Q96LB2 | MRGX1-HEK293 calcium flux, Fluo-4, BAM8-22 antagonism; active compounds read low | 310,000 tested, 1.3% active;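 active means calcium-response B-score plate-corrected more than 3 library SD below zero, starting fluorescence within 5 deviations, no agonist response on first addition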;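 further: peak minus trough fluorescence over baseline after final BAM8-22 challenge near maximal dose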
Target sequence (Q96LB2 whole entry, looked up): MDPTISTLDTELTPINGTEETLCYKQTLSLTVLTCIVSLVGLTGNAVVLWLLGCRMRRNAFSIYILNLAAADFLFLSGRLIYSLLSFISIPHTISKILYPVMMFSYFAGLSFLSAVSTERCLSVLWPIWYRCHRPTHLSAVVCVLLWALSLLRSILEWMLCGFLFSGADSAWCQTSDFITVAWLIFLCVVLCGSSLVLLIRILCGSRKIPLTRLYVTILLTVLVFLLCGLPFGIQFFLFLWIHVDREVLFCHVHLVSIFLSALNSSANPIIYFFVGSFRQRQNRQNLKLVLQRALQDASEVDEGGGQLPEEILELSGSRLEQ
MrgX1 allo act: allosterically activates human MrgX1 receptor signaling; B-score at 10 µM; 310,000 tested, 0.63% active; MrgX1-HEK293, Fluo-4 calcium flux, FDSS; active compounds read high; AID 588675; Q96LB2;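 active means plate-corrected calcium response at least 3 library SD above typical, normal starting fluorescence, not activating the receptor alone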;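 further: compound read alongside a low EC10 to EC30 dose of BAM8-22 agonist; peak minus trough fluorescence over baseline measured at the second addition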
MrgX1 agonist: activates human MrgX1 receptor signaling. Q96LB2. MrgX1-HEK293 cells, Fluo-4 calcium fluorescence, agonist mode; active compounds read high. B-score at 10 µM. 310,000 tested, 0.44% active. AID 588627;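 active means calcium response B-score plate-corrected fluorescence ratio at least 3 library SD, with starting fluorescence B-score inside 5 SD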
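Assay system: MrgX1-expressing HEK293 cells / Amount: fifteen thousand cells per well / Doses: test compound in the initial addition of three / Timing: cells plated overnight, dye loaded 0.5 h 37 °C, 0.5 h room temperature / Technique: kinetic calcium dye fluorescence, Fluo-4 NW / Control set: positive and negative controls per plate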
RGS4 inh: human RGS4 inhibition. P49798. HEK293 M3R/RGS4 inducible, Fluo-4 calcium flux; active compounds read high; triggered by carbachol at its EC20. B-score at 10 µM. 310,000 tested, 0.45% active. AID 463165;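 active means B-score, a plate-corrected calcium signal, over three deviations above library mean, with baseline fluorescence within five deviations of library mean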;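 further: RGS4 expression induced by doxycycline in cells with stable M3 receptor; B-score is computed from the integrated fluorescence ratio over baseline after carbachol; higher B-score means a larger calcium signal and so more RGS4 inhibition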
Target sequence (P49798 whole entry, looked up): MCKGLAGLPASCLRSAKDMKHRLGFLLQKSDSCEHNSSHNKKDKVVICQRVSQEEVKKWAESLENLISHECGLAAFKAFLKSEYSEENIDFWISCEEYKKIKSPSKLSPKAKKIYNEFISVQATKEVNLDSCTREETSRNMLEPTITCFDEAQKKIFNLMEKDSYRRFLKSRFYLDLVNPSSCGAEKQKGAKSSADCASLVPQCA
RGS4 inh valid: validation of RGS4 inhibitors; shares compounds with RGS4 inh; HEK293 M3R/RGS4, carbachol calcium Fluo-4 fluorescence; carbachol added at its EC20; 0 = buffer wells, 100 = carbachol control; calcium response, % at 10 µM; 1,700 tested, 65% active; AID 492999;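 active means duplicate-averaged calcium response above the buffer-only control mean plus 5 SD of those controls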;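 further: integrated fluorescence ratio F max minus min over baseline F0; higher response in RGS4-induced cells means RGS4 inhibition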
RGS4 uninduced: non-induced cell nonspecific activity of RGS4 inhibitors; 1,900 tested, 20% active; shares compounds with RGS4 inh; AID 493000; HEK293 M3R non-induced, carbachol calcium Fluo-4; submaximal (EC20) carbachol stimulus; buffer wells 0%, carbachol control wells 100%; activity (percent), % at 10 µM; call rule not given here;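 further: RGS4 induction absent so cells express M3R without RGS4; higher means more calcium signal and flags a non-specific hit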
M3R basal Ca ctr: signal in non-induced cells without carbachol, RGS4 inhibitor counter-screen | calcium response (agonist-mode artifact), % at 10 µM | 1,900 tested, 22% active | shares compounds with RGS4 inh | HEK293 M3R/RGS4 non-induced, Fluo-4 calcium, no carbachol; normalised: buffer wells 0%, carbachol wells 100%;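 active means duplicate-averaged calcium rise in uninduced cells above buffer wells' mean plus 5 SD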
Active calls of the source: *. The list is not random: actives were taken first. Their share in the collection is about 3.5%.

For CCCCNC(=O)c1onc(CSc2cccc(C)c2)c1C(=O)O the results were RGS4 pot inactive, MrgX1 antag inactive, MrgX1 allo act inactive, MrgX1 agonist inactive and RGS4 inh inactive.
c1cc2c3c(cccc3c1)C(N1CCCCC1)=N2 was read as RGS4 pot inactive, MrgX1 antag inactive, MrgX1 allo act inactive, MrgX1 agonist inactive and RGS4 inh inactive.
`Cc1cccc(NC2=NCC(=O)N2Cc2ccccc2)c1` gave RGS4 pot inactive, MrgX1 antag inactive, MrgX1 allo act inactive, MrgX1 agonist inactive, RGS4 inh inactive, RGS4 uninduced 32.0%* and M3R basal Ca ctr inactive.
`CCOc1cccc(-c2c(C(=O)N/N=C/c3ccc(Br)cc3)nnn2-c2nonc2N)c1` gave RGS4 pot inactive, MrgX1 antag inactive, MrgX1 allo act inactive, MrgX1 agonist inactive, RGS4 inh 19.1*, RGS4 inh valid 37.5%*, RGS4 uninduced 57.0%* and M3R basal Ca ctr inactive.
`CCOc1ccc(-c2c(C(=O)N/N=C/c3cccc(Br)c3)nnn2-c2nonc2N)cc1` gave RGS4 pot inactive, MrgX1 antag inactive, MrgX1 allo act inactive, MrgX1 agonist inactive, RGS4 inh inactive, RGS4 inh valid inactive, RGS4 uninduced inactive and M3R basal Ca ctr 8.0%*.
For O=C1N/C(=N\S(=O)(=O)Cc2ccccc2)S/C1=C/c1cccc([N+](=O)[O-])c1 the results were RGS4 pot inactive, MrgX1 antag inactive, MrgX1 allo act inactive, MrgX1 agonist inactive and RGS4 inh inactive.
CCN(Cc1ccccc1)c1ccc(/C=C(\C#N)c2ccccn2)cc1 was read as RGS4 pot inactive, MrgX1 antag inactive, MrgX1 allo act inactive, MrgX1 agonist inactive and RGS4 inh inactive.
CCOc1cccc(-c2c(C(=O)N/N=C/c3cccnc3)nnn2-c2nonc2N)c1 was read as RGS4 pot inactive, MrgX1 antag inactive, MrgX1 allo act inactive, MrgX1 agonist inactive, RGS4 inh inactive, RGS4 inh valid inactive, RGS4 uninduced inactive and M3R basal Ca ctr inactive.
Screening COC(=O)CSc1[nH]c2ccccc2c1[N+](=O)[O-] returned RGS4 pot inactive, MrgX1 antag inactive, MrgX1 allo act inactive, MrgX1 agonist inactive, RGS4 inh 15.7*, RGS4 inh valid 44.5%*, RGS4 uninduced inactive and M3R basal Ca ctr inactive.
Screening COc1ccc(/C(O)=C/C(=O)C(=O)NNC(=O)c2ccccc2)cc1 returned RGS4 pot inactive, MrgX1 antag inactive, MrgX1 allo act inactive, MrgX1 agonist inactive and RGS4 inh inactive.
For ON=C1c2cc(OCCN3CCCCC3)ccc2-c2ccc(OCCN3CCCCC3)cc21 the results were RGS4 pot inactive, MrgX1 antag inactive, MrgX1 allo act inactive, MrgX1 agonist inactive and RGS4 inh inactive.
O=C(/C=C/c1cccc([N+](=O)[O-])c1)c1ccc([N+](=O)[O-])o1 was read as RGS4 pot inactive, MrgX1 antag inactive, MrgX1 allo act inactive, MrgX1 agonist inactive, RGS4 inh 12.8*, RGS4 inh valid 30.0%*, RGS4 uninduced inactive and M3R basal Ca ctr inactive.
Oc1ccc(/C=N/n2c(COc3ccccc3)n[nH]c2=S)c(O)c1 was read as RGS4 pot inactive, MrgX1 antag inactive, MrgX1 allo act inactive, MrgX1 agonist inactive and RGS4 inh inactive.
For Cc1cc(NS(=O)(=O)c2ccc(Nc3nc(-c4ccc(C)c(C)c4)cs3)cc2)no1 the results were RGS4 pot inactive, MrgX1 antag inactive, MrgX1 allo act inactive, MrgX1 agonist inactive, RGS4 inh inactive, RGS4 inh valid inactive, RGS4 uninduced 33.5%* and M3R basal Ca ctr inactive.
COc1ccc(C(=O)C2C(c3ccc(-c4ccccc4[N+](=O)[O-])o3)NC(=O)NC2(O)C(F)(F)F)cc1 (stereo not given) was read as RGS4 pot inactive, MrgX1 antag inactive, MrgX1 allo act inactive, MrgX1 agonist inactive, RGS4 inh inactive, RGS4 inh valid inactive, RGS4 uninduced inactive and M3R basal Ca ctr inactive.
Screening O=C(COC(=O)/C=C/c1cccs1)Nc1nc(-c2cccc(Br)c2)cs1 returned RGS4 pot inactive, MrgX1 antag inactive, MrgX1 allo act inactive, MrgX1 agonist inactive, RGS4 inh inactive, RGS4 inh valid inactive, RGS4 uninduced inactive and M3R basal Ca ctr 12.0%*.
`Cc1ccccc1/C=C/C(=O)c1ccc([N+](=O)[O-])o1` gave RGS4 pot inactive, MrgX1 antag inactive, MrgX1 allo act inactive, MrgX1 agonist inactive, RGS4 inh 6.65*, RGS4 inh valid 24.5%*, RGS4 uninduced inactive and M3R basal Ca ctr inactive.
Screening CN(C)c1ccc(/C=C(\NC(=O)c2ccccc2)C(=O)NCc2cccnc2)cc1 returned RGS4 pot inactive, MrgX1 antag inactive, MrgX1 allo act inactive, MrgX1 agonist inactive, RGS4 inh inactive, RGS4 inh valid inactive, RGS4 uninduced inactive and M3R basal Ca ctr inactive.
For O=C(Nc1ccc2c(c1)CCC2)C1CCN(c2c3c(nc4ncnn24)CCC3)CC1 the results were RGS4 pot inactive, MrgX1 antag inactive, MrgX1 allo act inactive, MrgX1 agonist inactive and RGS4 inh inactive.
COc1ccccc1N1CCN(S(=O)(=O)CCNC(=O)c2ccccc2Br)CC1 was read as RGS4 pot inactive, MrgX1 antag inactive, MrgX1 allo act inactive, MrgX1 agonist inactive and RGS4 inh inactive.
CC12CCC(C/C1=N/NC(=O)COc1ccccc1Cl)C2(C)C (stereo not given) was read as RGS4 pot inactive, MrgX1 antag inactive, MrgX1 allo act inactive, MrgX1 agonist inactive and RGS4 inh inactive.
Screening Cc1nn2c(-c3cccnc3)ccnc2c1-c1ccccc1 returned RGS4 pot inactive, MrgX1 antag inactive, MrgX1 allo act inactive, MrgX1 agonist inactive and RGS4 inh inactive.
For O=C(O)COc1ccc(/C=N/n2c(COc3ccccc3)nc3ccccc3c2=O)cc1 the results were RGS4 pot inactive, MrgX1 antag inactive, MrgX1 allo act inactive, MrgX1 agonist inactive and RGS4 inh inactive.
